Assay results published in ChEMBL document CHEMBL1145310, “Isothiazolopyrimidines and isoxazolopyrimidines as novel multi-targeted inhibitors of receptor tyrosine kinases” (Bioorg Med Chem Lett, 2006).

Key:
[1] = target: Vascular endothelial growth factor receptor 3 (Homo sapiens, UniProt P35916); test: Inhibition of FLT4
[2] = target: Vascular endothelial growth factor receptor 1 (Homo sapiens, UniProt P17948); test: Inhibition of FLT1
[3] = target: Mast/stem cell growth factor receptor Kit (Homo sapiens, UniProt P10721); test: Inhibition of CKIT
Angiopoietin-1 receptor = Angiopoietin-1 receptor (Homo sapiens, UniProt Q02763); test: Inhibition of TIE2
In short: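 Kinase enzymatic assays run separately for each target. Each IC50 came from seven inhibitor concentrations, with every assay point determined in duplicate.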

[4] = Half life in mouse at 3 mg/kg, iv; format: ADME, organism-based; set-up: dose 3 mg/kg, route intravenous; conditions: in vivo
In short: (§1)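 Mouse pharmacokinetics: single intravenous dose of 3 mg/kg and single oral dose of 10 mg/kg. Half-life, volume of distribution at steady state, clearance, oral bioavailability and oral AUC were determined.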

[5] = Oral bioavailability in mouse at 10 mg/kg, po; conditions: in vivo
[6] = AUC in mouse at 10 mg/kg, po; format: ADME, organism-based; set-up: dose 10 mg/kg, route oral; conditions: plasma; in short: as §1
[7] = target: Vascular endothelial growth factor receptor 2 (Homo sapiens, UniProt P35968); test: Inhibition of KDR
[8] = Clearance in mouse at 3 mg/kg, iv; format: ADME, organism-based; set-up: dose 3 mg/kg, route intravenous; conditions: in vivo
[9] = Volume of distribution in mouse at 3 mg/kg, iv; format: ADME, organism-based; set-up: dose 3 mg/kg, route intravenous; conditions: in vivo, read-out: Vdss

Vascular endothelial growth factor receptor 2, sequence (P35968 whole entry): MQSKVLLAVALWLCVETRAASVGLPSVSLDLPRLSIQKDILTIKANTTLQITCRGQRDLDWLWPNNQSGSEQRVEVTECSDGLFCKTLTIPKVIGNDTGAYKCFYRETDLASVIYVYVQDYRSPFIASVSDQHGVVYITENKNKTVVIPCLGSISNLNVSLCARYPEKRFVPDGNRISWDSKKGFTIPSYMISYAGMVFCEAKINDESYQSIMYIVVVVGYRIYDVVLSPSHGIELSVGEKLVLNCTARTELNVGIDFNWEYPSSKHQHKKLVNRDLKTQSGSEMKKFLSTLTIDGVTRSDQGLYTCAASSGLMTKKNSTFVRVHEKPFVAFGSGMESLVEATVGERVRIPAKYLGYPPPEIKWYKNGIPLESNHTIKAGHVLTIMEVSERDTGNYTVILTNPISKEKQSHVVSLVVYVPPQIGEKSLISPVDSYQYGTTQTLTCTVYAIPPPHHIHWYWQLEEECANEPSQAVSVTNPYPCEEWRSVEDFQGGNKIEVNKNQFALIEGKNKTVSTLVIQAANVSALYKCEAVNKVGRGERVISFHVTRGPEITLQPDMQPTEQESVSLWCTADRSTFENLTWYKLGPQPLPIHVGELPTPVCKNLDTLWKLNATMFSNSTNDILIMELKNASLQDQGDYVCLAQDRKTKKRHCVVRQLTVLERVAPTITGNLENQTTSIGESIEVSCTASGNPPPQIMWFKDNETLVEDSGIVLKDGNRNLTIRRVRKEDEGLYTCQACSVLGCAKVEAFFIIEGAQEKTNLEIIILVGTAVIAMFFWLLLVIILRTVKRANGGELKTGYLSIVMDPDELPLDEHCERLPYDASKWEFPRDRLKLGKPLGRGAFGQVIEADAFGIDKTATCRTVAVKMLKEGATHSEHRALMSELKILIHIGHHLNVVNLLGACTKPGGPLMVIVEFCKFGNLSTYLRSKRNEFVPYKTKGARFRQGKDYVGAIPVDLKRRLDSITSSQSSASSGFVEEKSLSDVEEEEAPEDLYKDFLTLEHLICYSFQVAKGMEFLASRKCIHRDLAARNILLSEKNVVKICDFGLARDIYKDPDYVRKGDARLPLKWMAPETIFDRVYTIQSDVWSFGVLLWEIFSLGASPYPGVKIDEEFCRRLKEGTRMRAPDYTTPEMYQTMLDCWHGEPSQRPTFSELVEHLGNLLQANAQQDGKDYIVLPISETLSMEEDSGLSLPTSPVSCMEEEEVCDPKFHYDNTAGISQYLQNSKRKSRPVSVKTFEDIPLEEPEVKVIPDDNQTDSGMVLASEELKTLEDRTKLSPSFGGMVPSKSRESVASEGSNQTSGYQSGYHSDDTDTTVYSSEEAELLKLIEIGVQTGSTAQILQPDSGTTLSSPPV
Vascular endothelial growth factor receptor 1, sequence (P17948 whole entry): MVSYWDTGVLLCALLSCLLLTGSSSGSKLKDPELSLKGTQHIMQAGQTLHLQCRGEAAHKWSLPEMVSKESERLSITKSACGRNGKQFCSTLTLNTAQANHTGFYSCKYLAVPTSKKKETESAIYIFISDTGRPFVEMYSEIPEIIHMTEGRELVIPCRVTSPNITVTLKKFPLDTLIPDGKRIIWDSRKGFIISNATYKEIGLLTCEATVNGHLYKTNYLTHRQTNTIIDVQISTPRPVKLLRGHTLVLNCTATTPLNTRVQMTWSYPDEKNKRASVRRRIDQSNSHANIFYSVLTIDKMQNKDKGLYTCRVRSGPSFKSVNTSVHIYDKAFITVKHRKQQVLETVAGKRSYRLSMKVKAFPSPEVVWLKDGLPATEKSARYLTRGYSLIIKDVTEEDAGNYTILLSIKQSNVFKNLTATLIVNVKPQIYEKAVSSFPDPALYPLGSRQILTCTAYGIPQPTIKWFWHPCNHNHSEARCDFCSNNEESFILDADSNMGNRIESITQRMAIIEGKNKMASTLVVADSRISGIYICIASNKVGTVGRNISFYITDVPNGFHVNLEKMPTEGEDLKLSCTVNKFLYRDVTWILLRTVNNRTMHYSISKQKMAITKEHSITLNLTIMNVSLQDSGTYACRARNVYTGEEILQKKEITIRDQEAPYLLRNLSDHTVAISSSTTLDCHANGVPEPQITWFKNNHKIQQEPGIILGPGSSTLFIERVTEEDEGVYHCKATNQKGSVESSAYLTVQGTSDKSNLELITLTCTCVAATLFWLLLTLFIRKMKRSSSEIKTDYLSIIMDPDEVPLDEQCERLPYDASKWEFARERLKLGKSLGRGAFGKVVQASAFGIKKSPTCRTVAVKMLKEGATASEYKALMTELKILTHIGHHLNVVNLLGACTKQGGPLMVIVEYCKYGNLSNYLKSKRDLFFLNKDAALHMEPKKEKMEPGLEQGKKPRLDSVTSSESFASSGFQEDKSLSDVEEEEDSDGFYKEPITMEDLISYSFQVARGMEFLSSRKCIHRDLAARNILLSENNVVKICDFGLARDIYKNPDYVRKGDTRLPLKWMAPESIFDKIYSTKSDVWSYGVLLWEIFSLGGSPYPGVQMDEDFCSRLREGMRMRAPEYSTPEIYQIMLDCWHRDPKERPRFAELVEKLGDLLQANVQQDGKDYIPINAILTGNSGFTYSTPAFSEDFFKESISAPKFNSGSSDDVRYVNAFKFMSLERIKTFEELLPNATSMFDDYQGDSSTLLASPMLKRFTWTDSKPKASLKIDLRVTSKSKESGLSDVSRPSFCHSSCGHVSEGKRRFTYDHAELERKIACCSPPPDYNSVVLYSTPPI
Angiopoietin-1 receptor, sequence (Q02763 whole entry): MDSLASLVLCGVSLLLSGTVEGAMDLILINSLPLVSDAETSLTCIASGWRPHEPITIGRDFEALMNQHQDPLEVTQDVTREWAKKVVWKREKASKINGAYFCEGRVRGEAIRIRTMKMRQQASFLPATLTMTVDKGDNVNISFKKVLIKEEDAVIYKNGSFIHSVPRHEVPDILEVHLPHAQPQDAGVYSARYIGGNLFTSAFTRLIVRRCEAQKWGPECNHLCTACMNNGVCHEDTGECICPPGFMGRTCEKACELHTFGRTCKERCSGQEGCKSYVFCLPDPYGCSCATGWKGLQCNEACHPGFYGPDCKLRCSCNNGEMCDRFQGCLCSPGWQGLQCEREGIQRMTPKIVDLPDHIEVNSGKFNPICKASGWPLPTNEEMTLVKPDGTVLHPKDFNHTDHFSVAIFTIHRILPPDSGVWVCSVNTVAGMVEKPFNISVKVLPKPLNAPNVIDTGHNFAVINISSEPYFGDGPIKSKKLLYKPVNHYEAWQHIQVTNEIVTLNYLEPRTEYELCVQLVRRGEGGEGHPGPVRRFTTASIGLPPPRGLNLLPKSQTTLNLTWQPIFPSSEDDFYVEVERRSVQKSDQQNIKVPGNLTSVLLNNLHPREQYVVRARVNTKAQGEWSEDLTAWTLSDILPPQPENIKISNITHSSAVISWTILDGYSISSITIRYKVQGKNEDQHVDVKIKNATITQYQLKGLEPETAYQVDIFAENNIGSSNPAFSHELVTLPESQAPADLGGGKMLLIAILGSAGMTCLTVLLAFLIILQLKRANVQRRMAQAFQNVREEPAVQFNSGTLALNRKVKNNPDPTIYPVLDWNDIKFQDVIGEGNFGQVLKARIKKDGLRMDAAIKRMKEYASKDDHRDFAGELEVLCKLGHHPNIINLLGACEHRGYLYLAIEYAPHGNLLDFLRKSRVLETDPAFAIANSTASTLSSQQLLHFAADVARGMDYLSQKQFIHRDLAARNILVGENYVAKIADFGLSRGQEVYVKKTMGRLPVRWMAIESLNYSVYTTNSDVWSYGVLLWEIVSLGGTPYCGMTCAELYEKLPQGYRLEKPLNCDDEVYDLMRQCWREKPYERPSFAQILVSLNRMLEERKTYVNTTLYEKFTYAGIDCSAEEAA
Mast/stem cell growth factor receptor Kit, sequence (P10721 whole entry): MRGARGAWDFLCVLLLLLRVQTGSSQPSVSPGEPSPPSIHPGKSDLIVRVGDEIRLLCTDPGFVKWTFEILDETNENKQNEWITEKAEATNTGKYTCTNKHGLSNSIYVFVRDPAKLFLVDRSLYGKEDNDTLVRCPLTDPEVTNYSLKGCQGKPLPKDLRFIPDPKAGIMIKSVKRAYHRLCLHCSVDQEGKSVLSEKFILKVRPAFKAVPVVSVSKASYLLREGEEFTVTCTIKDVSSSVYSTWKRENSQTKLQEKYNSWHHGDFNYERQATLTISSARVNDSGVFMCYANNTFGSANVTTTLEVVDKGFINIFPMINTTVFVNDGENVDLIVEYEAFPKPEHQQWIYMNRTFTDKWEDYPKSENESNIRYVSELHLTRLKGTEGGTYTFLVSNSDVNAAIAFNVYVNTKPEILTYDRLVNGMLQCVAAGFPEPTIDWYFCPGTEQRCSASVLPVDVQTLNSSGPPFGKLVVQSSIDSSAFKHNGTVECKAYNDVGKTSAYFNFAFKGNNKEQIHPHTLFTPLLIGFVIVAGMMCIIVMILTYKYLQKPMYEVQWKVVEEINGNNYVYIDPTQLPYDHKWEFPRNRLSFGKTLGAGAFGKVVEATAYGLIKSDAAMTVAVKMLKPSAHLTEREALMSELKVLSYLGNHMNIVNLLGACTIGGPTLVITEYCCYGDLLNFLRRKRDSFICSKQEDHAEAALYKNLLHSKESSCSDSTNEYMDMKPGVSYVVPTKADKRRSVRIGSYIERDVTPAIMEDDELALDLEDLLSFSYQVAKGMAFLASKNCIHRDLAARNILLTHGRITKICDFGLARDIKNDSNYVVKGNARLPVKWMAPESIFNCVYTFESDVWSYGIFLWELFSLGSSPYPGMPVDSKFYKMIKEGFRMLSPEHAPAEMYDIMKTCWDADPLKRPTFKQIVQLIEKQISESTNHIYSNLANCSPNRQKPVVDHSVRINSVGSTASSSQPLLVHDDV

SMILES	IC50 [1] [nM]	IC50 [2] [nM]	IC50 [3] [nM]	IC50 (Angiopoietin-1 receptor) [nM]	half-life [4] [min]	bioavailability [5] [%]	AUC [6] [µM·h]	IC50 [7] [nM]	clearance [8] [mL/min/kg]	Vd [9] [L/kg]
Nc1ncnc2snc(-c3ccc(NC(=O)Nc4cc(C(F)(F)F)ccc4F)cc3)c12	23	75	28	22	–	–	–	–	–	–
Nc1ncnc2onc(-c3ccc(NC(=O)c4ccccc4)cc3)c12	–	–	–	–	–	–	–	> 50000	–	–
Cc1ccc(F)c(NC(=O)Nc2ccc(-c3nsc4ncnc(N)c34)cc2)c1	–	–	–	19	12	48	2.7	–	75	1.19
Cc1cc(C)c2oc(Nc3ccc(-c4noc5ncnc(N)c45)cc3)nc2c1	–	–	–	–	–	–	–	> 50000	–	–
Nc1ncnc2snc(-c3ccc([N+](=O)[O-])cc3)c12	–	–	–	–	–	–	–	> 50000	–	–

Now from value to compound:

IC50 [1] [nM]	IC50 [2] [nM]	IC50 [3] [nM]	IC50 (Angiopoietin-1 receptor) [nM]	half-life [4] [min]	bioavailability [5] [%]	AUC [6] [µM·h]	IC50 [7] [nM]	clearance [8] [mL/min/kg]	Vd [9] [L/kg]	SMILES
–	–	–	–	42	65	14	–	–	–	Cc1cccc(NC(=O)Nc2ccc(-c3csc4ncnc(N)c34)cc2)c1
4	79	11	415	36	56	9.1	–	26.7	1.36	Cc1cccc(NC(=O)Nc2ccc(-c3nsc4ncnc(N)c34)cc2)c1
< 3	39	18	28	–	–	–	–	–	–	Nc1ncnc2snc(-c3ccc(NC(=O)Nc4cccc(C(F)(F)F)c4)cc3)c12
